Source: ChEMBL document CHEMBL1122838, “GABA agonists. Resolution, absolute stereochemistry, and enantioselectivity of (S)-(+)- and (R)-(-)-dihydromuscimol” (J Med Chem, 1985)
The source made the active and inactive calls. The rule behind the calls is not given here.

How the values were obtained:
GABA transporter [1] = molecular target: T1, GABA transporter (Rattus norvegicus, UniProt P31647+P23978+P31646+P48056); assay: In vitro inhibition of GABA uptake in rat brain synaptosomes
Felis catus [2] = assay: In vivo BMC-sensitive inhibitory effect on cat spinal neurons relative to that of GABA; Equal activity; format: functional, organism-based
[3] = molecular target: GABA-A receptor; anion channel; assay: In vitro inhibition of [3H]P4S binding to Gamma-aminobutyric acid receptor of rat brain synaptic membranes; format: cell membranes, Membrane
[4] = molecular target: Gamma-aminobutyric acid receptor subunit gamma-1 (Rattus norvegicus, UniProt P23574); assay: In vitro inhibition of [3H]GABA binding to Gamma-aminobutyric acid receptor of rat brain synaptic membranes; format: cell membranes, Membrane
Sequence of Gamma-aminobutyric acid receptor subunit gamma-1 (P23574 whole entry): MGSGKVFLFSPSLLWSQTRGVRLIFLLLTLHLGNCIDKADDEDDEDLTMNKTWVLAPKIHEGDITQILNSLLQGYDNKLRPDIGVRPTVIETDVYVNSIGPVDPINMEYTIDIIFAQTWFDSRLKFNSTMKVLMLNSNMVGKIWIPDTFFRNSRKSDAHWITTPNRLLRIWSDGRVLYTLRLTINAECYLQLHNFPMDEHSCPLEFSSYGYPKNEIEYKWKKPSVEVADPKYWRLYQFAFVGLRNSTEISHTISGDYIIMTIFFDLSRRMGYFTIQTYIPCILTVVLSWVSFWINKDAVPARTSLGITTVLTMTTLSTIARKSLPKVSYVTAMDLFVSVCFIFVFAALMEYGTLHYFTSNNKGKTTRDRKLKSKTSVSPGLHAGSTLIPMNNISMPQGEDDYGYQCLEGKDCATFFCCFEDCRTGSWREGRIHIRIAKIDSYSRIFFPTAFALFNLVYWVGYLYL

[5] = molecular target: GABA-A receptor; anion channel; assay: In vitro inhibition of [3H]THIP binding to Gamma-aminobutyric acid receptor in rat brain synaptic membranes; format: cell membranes, Membrane
Method in brief: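 Radioligand 0.005 μM [3H]THIP; rat cortical synaptic membranes (0.8–1.2 mg protein) in 0.05 M Tris-citrate pH 7.1, triplicate, 15 min at 4 °C, analogue up to 100 μM. IC50 derived from displacement; three experiments averaged per concentration.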

GABA transporter [6] = molecular target: T1, GABA transporter; format: functional, cell membranes, Brain, Membrane
Felis catus [7] = assay: BMC-sensitive inhibitory effect on cat spinal neurons relative to that of GABA was expressed in vivo as relative potency; Less activity; format: functional, organism-based
Felis catus [8] = assay: BMC-sensitive inhibitory effect on cat spinal neurons relative to that of GABA was expressed in vivo as relative potency; Greater activity; format: functional, organism-based
[9] = molecular target: GABA-A receptor; anion channel; assay: In vitro inhibition of [3H]GABA binding to rat brain synaptic membranes; format: cell membranes, Membrane
Method in brief: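 Rat cerebral cortex synaptic membranes (0.8–1.2 mg protein) incubated in triplicate 15 min at 4 °C in 0.05 M Tris-citrate pH 7.1 with 0.005 μM [3H]GABA and analogue (up to 100 μM). Displacement used to derive IC50; each concentration mean of three experiments.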

Row | SMILES | IC50 (GABA transporter [1]) [nM] | Relative potency (Felis catus [2]) | IC50 [3] [nM] | IC50 [4] [nM] | IC50 [5] [nM] | IC50 (GABA transporter [6]) [nM] | Relative potency (Felis catus [7]) | Relative potency (Felis catus [8]) | IC50 [9] [nM]
1 | NC[C@H]1CC(=O)NO1 | 70000 | Active | – | – | – | – | – | – | –
2 | NC[C@H]1CC(O)=NO1 | – | – | 540 | 250 | 140 | – | – | – | –
3 | NC[C@@H](O)CC(=O)O | – | – | 900 | 400 | 200 | 29000 | Partially active | – | –
4 | NCc1cc(=O)[nH]o1 [MUSCIMOL] | – | – | 6 | 6 | 5 | – | – | – | –
5 | NCc1cc(O)no1 [MUSCIMOL] | – | – | – | – | – | 320000 | – | Active | –
6 | NC[C@H](O)CC(=O)O | 67000 | – | 1900 | – | 300 | – | Partially active | – | 1000
7 | NC[C@@H]1CC(=O)NO1 | – | – | 8 | 4 | 3 | > 500000 | – | Active | –
8 | NCC1CC(=O)NO1 (racemic) | – | – | 18 | – | 5 | 130000 | – | Active | 8
